Reference: publication PMC6146057 (ACS chemical neuroscience, 2018)
Residue numbers refer to the chain shown, from its start. Read-outs that look alike come from different tables or passages of the source.

What was measured:
M1 [1] = molecular target: T1, M1 (Homo sapiens, UniProt P11229); settings: cited from earlier work
T1 sequence (P11229 1-460): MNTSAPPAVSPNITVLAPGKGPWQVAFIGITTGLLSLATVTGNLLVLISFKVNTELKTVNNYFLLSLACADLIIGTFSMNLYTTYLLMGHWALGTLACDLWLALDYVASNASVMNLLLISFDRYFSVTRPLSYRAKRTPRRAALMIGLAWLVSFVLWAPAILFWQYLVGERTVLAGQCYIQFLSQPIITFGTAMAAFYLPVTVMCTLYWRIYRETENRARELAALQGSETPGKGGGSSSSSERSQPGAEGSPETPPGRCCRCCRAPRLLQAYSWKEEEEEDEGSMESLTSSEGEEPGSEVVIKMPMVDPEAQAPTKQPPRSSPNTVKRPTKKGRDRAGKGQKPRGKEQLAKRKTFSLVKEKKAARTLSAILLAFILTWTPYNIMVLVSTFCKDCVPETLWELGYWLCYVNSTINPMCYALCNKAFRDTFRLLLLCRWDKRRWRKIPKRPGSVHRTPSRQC

[2] = tested on: layer V medial prefrontal cortex fEPSPs; settings: cited from earlier work
rats [3] = settings: cited from earlier work
rat M1 = molecular target: T2, rat M1 (Rattus norvegicus, UniProt P08482); settings: reported M1 PAMs with adverse effect liability; cited from earlier work
T2 sequence (P08482 1-460): T1 sequence (P11229 1-460) with A5V, T254S, P309S, R320K, A337G, I413V

mice = settings: cited from earlier work
rats [4] = test: Contextual fear conditioning, risperidone-induced deficit; format: in vivo, rat; settings: 3 mg/kg i.p. alone
M1 [5] = molecular target: T1, M1; test: M1 PAM potency at increasing ACh concentration; format: cell-based; settings: read-out: M1 PAM potency
[6] = tested on: layer V medial prefrontal cortex fEPSPs; test: Extracellular field electrophysiology in layer V prelimbic mPFC slices; parameters: species or system mouse
Summary of the method: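 Coronal prelimbic slices (400 μm) recovered in NMDG-HEPES solution (pH 7.3) for 8–10 min at 32 °C, then were perfused with ACSF at 2 mL/min and 30–32 °C. Layer V fEPSPs were evoked from layers II–III (200 μs, 0.05 Hz) or optically in ChR2-injected mice. Compound alone was bath-applied for 20 min. Alternatively, 10 μM compound was applied for 10 min, then with 3 μM OxoM for 10 min. Slope was measured 46–50 min after washout.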

For `Cn1cc(-c2ccc(CN3Cc4ncccc4C3=O)c(F)c2)cn1` [VU0453595], the “potency at M1” value (M1 [1]) is listed as “low micromolar range”.

In the case of `Cc1ccc(Cc2cc3c(=O)n([C@H]4CCCC[C@@H]4O)cnc3c3ccccc23)cn1` [compound 2], the “Agonist activity in the mouse PFC” value [2] is given as “have agonist activity”, the “Efficacy in rat novel object recognition (NOR) model” value (rats [3]) is given as “failed to show efficacy” and the “Displacement of [3H]-NMS” value (rat M1) is given as “weak to significant displacement”. The “Behavioral convulsions, Racine scale” value (mice; mice, develop rapidly and lasted 3 h) was 4/5.

With `Cc1nc2n(c(=O)c1CCN1CCC(c3noc4cc(F)ccc34)CC1)CCCC2` [risperidone, reference compound] the “Effect on acquisition of contextual fear conditioning” value (rats [4]) was “deficits in acquisition of contextual fear conditioning”.

For `COc1ccc(Cn2cc(C(=O)O)c(=O)c3ccccc32)cc1` [compound 1], the “Displacement of [3H]-NMS” value (rat M1) is listed as “weak to significant displacement”.

In the case of `Cc1cc2c(cc1Cc1ccc(-c3cocn3)cc1)C(=O)N([C@H]1CCOC[C@@H]1O)C2` [PF-06827443], the “Agonist activity in the mouse PFC” value [2] is listed as “have agonist activity”, the EC50 (M1 [5]; ACh concentration increased to EC70) is listed as 7 ± 1 nM and the EC50 (M1 [5]; very low level of ACh (~EC9)) is listed as 40 ± 6 nM. The “Displacement of [3H]-NMS” value (rat M1) was “weak to significant displacement” and the Seizures in mice (mice; mice) was “induced seizures in mice”.

In the case of `C[N+](C)(C)CC#CCN1CCCC1=O` [oxotremorine-M, reference compound], the “LTD of layer V fEPSPs, agonist alone” value ([6]; 3 μM, optical stimulation of ventral hippocampal afferents) is reported as “does not induce a significant LTD”.

With `C[N+](C)(C)CCOC(N)=O` [carbachol, reference compound] the “LTD of layer V fEPSPs, agonist alone” value ([6]; 10 μM, electrically evoked) was “does not induce a significant long-term depression”.

For `Cn1cc(-c2ccc(Cn3cc(C(=O)N[C@H]4CCCC[C@@H]4O)c4c(F)cc(F)cc43)cn2)cn1` [VU6004256], the “Behavioral convulsions and cholinergic AEs” value (mice; rodents) is listed as “devoid of behavioral convulsions and cholinergic AEs”.
